Laboratory results from PubChem BioAssay AID1296 (Columbia University Molecular Screening Center, 2008).
Screen size: about 130,000 compounds; about 1,000 (0.77%) were called active. Roughly 1% stayed inconclusive and do not appear here.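 How the source made its calls: active means activation at 2 µM above a set limit, confirmed on inspection of the cell images; inconclusive means above the set limit but not confirmed on image inspection; inactive means the rest.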 The entries come from a sample that favours actives as a whole.

Assay: activators of insulin promoter-driven GFP, primary screen, imaging, TRM-6 cells (human fetal islet line), eGFP reporter, cell count (AID 1296;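 on activation: share of cells whose green reporter signal exceeds an intensity cutoff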;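 on normalized cell count: cells counted after 48 h compound exposure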)
Conditions: at 2 µM; activation: stronger effect = higher value, plate-scaled: unstimulated 0, stimulated control 100; normalized cell count: measured here: cell count (toxicity)
In short: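 Assay system: TRM-6 insulin promoter–eGFP reporter cells / Input: 1,000 cells per well / Medium: Low-glucose (5.5 mM) medium with tamoxifen / Also added: tamoxifen inducer, 0.75 µM, in seeding medium / Timing: overnight tamoxifen, then two-day compound incubation at 37 °C / Signal: automated fluorescence imaging of paraformaldehyde-fixed, Hoechst-counterstained cells, green channel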
In the case of `CCC(=O)/C(=C(/O)c1ccccc1)c1nc2ccccc2[nH]1`, the activation is reported as 0% (inactive) and the normalized cell count is reported as 134%. In the case of `CCN1/C(=C\c2ccc3ccccc3[n+]2CC)Sc2cc(C)ccc21`, the activation is reported as 567% [fluoresces] (active) and the normalized cell count is reported as 15.3%. For `COc1ccc(C(=O)NC(=S)NNC(=O)CCc2ccccc2)cc1`, the activation was -3.57% (inactive) and the normalized cell count was 91.6%. With `Cc1nc2scc(-c3cccs3)c2c(=O)n1N` the activation was -9.8% (inactive) and the normalized cell count was 105%. For `O=C(Nc1ccncc1)c1cc2ccccc2o1`, the activation was 342% (inactive) and the normalized cell count was 93.3%. With `Cc1nc2ccc(C(=O)N3CCSCC3)cc2s1` the activation was 6.06% (inactive) and the normalized cell count was 60.2%. With `N#C/C(=C/c1ccc(N2CCCCC2)o1)C(=O)NCCc1c[nH]c2ccccc12` the activation was 257% (active) and the normalized cell count was 92.9%. With `CC1C/C(=N/NC(=O)c2cccs2)CC(C)(C)C1` (stereo not given) the activation was 7.25% (inactive) and the normalized cell count was 112%. For `Cc1ccccc1NC(=O)C(C)c1ccc(-c2ccccc2)c(F)c1` (stereo not given), the activation was -2.7% (inactive) and the normalized cell count was 168%. For `Cc1ccc(S(=O)(=O)N(CC(=O)N2CCc3ccccc3C2)c2cccc(Cl)c2)cc1`, the activation was 5% (inactive) and the normalized cell count was 94.9%. With `COC(=O)Nc1sc2nc(C)cc(C)c2c1-n1cccc1` the activation was -3.7% (inactive) and the normalized cell count was 74.8%. With `CC1=NN(C(=O)Cc2ccc(C)cc2)C(O)(c2cccnc2)C1` (stereo not given) the activation was -5.41% (inactive) and the normalized cell count was 170%. With `COc1cc(/C=C2/C(=O)ON=C2C)ccc1OCc1cccc(F)c1` the activation was 0% (inactive) and the normalized cell count was 98.9%. For `CC1CCCN(CCOCCOc2ccccc2-c2ccccc2)C1` (stereo not given), the activation was 7.14% (inactive) and the normalized cell count was 133%. In the case of `CCCc1nc2c([nH]1)C(c1cccnc1)C(C#N)=C(N)O2` (stereo not given), the activation is reported as -6.67% (inactive) and the normalized cell count is reported as 147%. With `CCN(CC)C(=O)CSc1ncnc2c1cnn2-c1ccccc1` the activation was 392% (inactive) and the normalized cell count was 43.6%. For `CCOC(=O)NN1C(=O)c2ccccc2NC1c1ccccc1O` (stereo not given), the activation was 2.78% (inactive) and the normalized cell count was 107%. In the case of `Cn1nc(-c2ccc(N3CCOCC3)c(NC(=O)c3ccccc3)c2)c2ccccc2c1=O`, the activation is reported as 0% (inactive) and the normalized cell count is reported as 95.6%. For `O=C(CSc1nnc(Cn2cnc3ccccc32)o1)c1ccccc1`, the activation was 0% (inactive) and the normalized cell count was 112%. For `O=C(Nc1ccccc1)N1CCN(Cc2ccccc2)CC1`, the activation was 4.22% (inactive) and the normalized cell count was 57.8%. With `Cn1nc(-c2ccccc2)c(-c2nc(-c3ccc(Cl)cc3)no2)c1Cl` the activation was 471% (active) and the normalized cell count was 71.1%. With `Cc1ccc(C(=O)N/C(=C\c2cccs2)C(=O)NCCc2ccccn2)cc1C` the activation was 392% (active) and the normalized cell count was 87.4%. With `Cc1cc(C)c2c(n1)nn1c(N3CCN(c4cccc(Cl)c4)CC3)cc(C)nc21` the activation was 141% (inactive) and the normalized cell count was 99.8%. In the case of `COc1ccc(OCC(=O)N2CCN(C(=O)c3cccs3)CC2)cc1`, the activation is reported as 9.09% (inactive) and the normalized cell count is reported as 125%. With `CC(C)C[C@@H](N)c1nnc(SCC(=O)c2ccc(Cl)cc2)o1` the activation was 533% (active) and the normalized cell count was 62.6%. In the case of `O=C(CN1CCOCC1)N1CCCc2c1c(=O)oc1ccc(OCc3ccccc3)cc21`, the activation is reported as 21.5% (inactive) and the normalized cell count is reported as 118%. With `Cc1ccc(N/N=C2\COC(C)(C)CC2=O)cc1` the activation was 7.14% (inactive) and the normalized cell count was 67.8%. With `Cc1ccc2c(NC(=O)C3CC3)cccc2n1` the activation was 140% (active) and the normalized cell count was 109%. With `CN(CC(=O)NC1CCCC1)S(=O)(=O)c1cnc[nH]1` the activation was -7.14% (inactive) and the normalized cell count was 85%. For `COC(=O)c1[nH]c2ccccc2c1NC(=O)CN1CCCc2ccccc21`, the activation was 209% (active) and the normalized cell count was 75.4%. For `Cc1nc(SCc2ccc(F)cc2)c([N+](=O)[O-])[nH]1`, the activation was 9.09% (inactive) and the normalized cell count was 97.3%. For `Cc1cc(C)cc(NC(=O)CSc2ccccc2)c1`, the activation was 525% (active) and the normalized cell count was 53.5%. With `Cc1nn(-c2ccccc2)c(C)c1NC(=O)COc1ccc(Cl)cc1Cl` the activation was 3.7% (inactive) and the normalized cell count was 120%. In the case of `OCCNCCOc1ccc(Cl)c(Cl)c1`, the activation is reported as -3.85% (inactive) and the normalized cell count is reported as 86.5%. With `COc1ccc(CC(=O)NCc2nnc(SCC(=O)Nc3nccs3)n2C)cc1` the activation was 330% (active) and the normalized cell count was 83.7%. With `Cc1ccnc(NC(=O)Cn2ccc([N+](=O)[O-])n2)c1` the activation was 5.71% (inactive) and the normalized cell count was 124%. With `COC(=O)c1ccc(C(=O)OC)c(NC(=S)N2CCN(c3ccc(F)cc3)CC2)c1` the activation was 403% (active) and the normalized cell count was 89.4%. With `CCCOCC(O)CC(CC)C(=O)NNC(=S)Nc1ccccc1` (stereo not given) the activation was 0% (inactive) and the normalized cell count was 106%. In the case of `O=C(CSc1ncnc2scc(-c3ccccc3)c12)NCc1ccc2c(c1)OCO2`, the activation is reported as 0% (inactive) and the normalized cell count is reported as 109%. For `COCCCNCCOCCOc1ccc(Cl)cc1Br`, the activation was 6.67% (inactive) and the normalized cell count was 166%. With `O=C(CSc1nc2ccc([N+](=O)[O-])cc2[nH]1)c1ccc(Cl)cc1` the activation was -3.7% (inactive) and the normalized cell count was 85.9%. For `CSCc1ccc(C(=O)Nc2cc(C)cc(C)c2)cc1`, the activation was -9.09% (inactive) and the normalized cell count was 139%. For `CCN(CC)CCn1c(/N=C/c2cc(Br)ccc2O)nc2ccccc21`, the activation was 149% (inactive) and the normalized cell count was 133%. With `CCS(=O)(=O)Nc1cc(C(=O)OC)ccc1C(=O)OC` the activation was -6.67% (inactive) and the normalized cell count was 104%. In the case of `CSc1ccccc1NC(=O)Cc1ccc(Br)cc1`, the activation is reported as -3.85% (inactive) and the normalized cell count is reported as 70.6%. For `CCCCOc1ccc(C(=O)NN2CCN(C)CC2)cc1`, the activation was 0% (inactive) and the normalized cell count was 149%. With `Cc1ccc(/C=C(\C#N)C(=O)Nc2cccc3ncccc23)o1` the activation was 2.7% (inactive) and the normalized cell count was 106%. In the case of `COC(=O)[C@H]1Cc2cnoc2C[C@]1(C)C(=O)O`, the activation is reported as 0% (inactive) and the normalized cell count is reported as 176%. With `Cc1cc(NC(=O)COC(=O)COc2ccc(Cl)cc2C)c([N+](=O)[O-])cc1C` the activation was 0% (inactive) and the normalized cell count was 143%. With `COc1cc(NC(=S)NNC(=O)CC(C)C)c(OC)cc1Cl` the activation was 9.38% (inactive) and the normalized cell count was 70.7%. In the case of `COC(=O)CSc1nnc(-c2cccnc2)o1`, the activation is reported as 5.13% (inactive) and the normalized cell count is reported as 134%. For `COc1cc(/C=C/C(=O)OCC(=O)Nc2cccc(Oc3ccccc3)c2)ccc1O`, the activation was 3.57% (inactive) and the normalized cell count was 105%. For `Cc1cccc(C(=O)Nc2ccc(CC(=O)O)cc2)c1`, the activation was 226% (inactive) and the normalized cell count was 56.2%. In the case of `CSCCC(=O)N1CCCC(CNC(=O)c2ccccc2Cl)C1` (stereo not given), the activation is reported as 7.14% (inactive) and the normalized cell count is reported as 83%. For `Cc1ccc(-c2noc(CSc3nnc(-c4ccccc4)n3C)n2)cc1`, the activation was -8.33% (inactive) and the normalized cell count was 65.9%.
